Source: ChEMBL document CHEMBL1155395, “Discovery of substituted biphenyl imidazoles as potent, bioavailable bombesin receptor subtype-3 agonists” (Bioorg Med Chem Lett, 2010)
pEC50: −log10 of the molar value.

Columns and labels:
[1] = target: T1, Bombesin receptor subtype-3 (Homo sapiens, UniProt P32247); experiment: Agonistic activity at human BRS3 expressed in HEK293AEO cells by aequorin bioluminescence assay; assay type: functional, cell-based
T1 sequence (P32247 whole entry): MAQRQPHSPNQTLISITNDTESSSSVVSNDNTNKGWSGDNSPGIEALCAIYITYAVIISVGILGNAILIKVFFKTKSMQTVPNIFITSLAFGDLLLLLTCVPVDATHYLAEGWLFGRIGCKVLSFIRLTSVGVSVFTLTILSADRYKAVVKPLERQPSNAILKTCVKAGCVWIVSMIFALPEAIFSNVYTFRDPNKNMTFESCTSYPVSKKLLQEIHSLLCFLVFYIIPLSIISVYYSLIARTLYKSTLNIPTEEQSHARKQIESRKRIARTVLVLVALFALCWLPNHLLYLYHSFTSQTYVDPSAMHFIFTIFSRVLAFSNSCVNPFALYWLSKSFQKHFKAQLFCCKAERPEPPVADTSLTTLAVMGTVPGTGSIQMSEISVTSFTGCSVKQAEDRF

[2] = target: T2, Bombesin receptor subtype-3 (Homo sapiens) (UniProt P32247); experiment: Agonistic activity at human BRS3 expressed in HEK293AEO at 10 uM cells by aequorin bioluminescence assay relative to dY peptide; assay type: functional, cell-based
T2 sequence (whole entry): T1 sequence (P32247 whole entry)

[3] = target: T3, Bombesin receptor subtype-3 (Mus musculus, UniProt O54798); experiment: Agonistic activity at mouse BRS3 expressed in HEK293AEO cells by aequorin bioluminescence assay; assay type: functional, cell-based
T3 sequence (O54798 whole entry): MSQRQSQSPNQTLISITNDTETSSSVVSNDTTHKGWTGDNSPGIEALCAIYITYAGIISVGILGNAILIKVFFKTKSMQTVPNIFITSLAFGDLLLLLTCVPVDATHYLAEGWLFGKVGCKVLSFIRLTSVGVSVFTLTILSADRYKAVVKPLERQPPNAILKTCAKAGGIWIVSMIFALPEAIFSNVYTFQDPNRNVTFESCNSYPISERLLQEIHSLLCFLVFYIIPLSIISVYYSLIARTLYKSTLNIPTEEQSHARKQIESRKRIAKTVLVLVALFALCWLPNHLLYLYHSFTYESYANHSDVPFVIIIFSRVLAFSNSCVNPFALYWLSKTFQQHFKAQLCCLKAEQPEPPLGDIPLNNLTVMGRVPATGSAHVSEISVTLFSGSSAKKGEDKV

[4] = target: T4, Bombesin receptor subtype-3 (Mus musculus) (UniProt O54798); experiment: Agonistic activity at mouse BRS3 expressed in HEK293AEO cells at 10 uM by aequorin bioluminescence assay relative to dY peptide; assay type: functional, cell-based
T4 sequence (whole entry): T3 sequence (O54798 whole entry)

[5] = Oral bioavailability in Sprague-Dawley rat at 4 mg/kg; assay type: ADME, organism-based; settings: in vivo
How it was run: (§1)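 Sprague-Dawley rats given compound as solution in EtOH/PEG400/water (10:40:50), 1 mg/kg iv and 4 mg/kg po; clearance, steady-state volume of distribution, half-life, oral bioavailability and dose-normalised AUC derived.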

[6] = Clearance in Sprague-Dawley rat at 1 mg/kg, iv and 4 mg/kg, po; assay type: ADME, organism-based; settings: in vivo; how it was run: as §1
[7] = Volume of distribution at steady state in Sprague-Dawley rat at 1 mg/kg, iv and 4 mg/kg, po; assay type: ADME, organism-based; settings: in vivo, read-out: Vdss; how it was run: as §1
[8] = Half life in Sprague-Dawley rat at 1 mg/kg, iv and 4 mg/kg, po; assay type: ADME, organism-based; settings: in vivo; how it was run: as §1

Row | Structure (SMILES) | pEC50 [1] | Activity [2] [%] | pEC50 [3] | Activity [4] [%] | bioavailability [5] [%] | clearance [6] [mL/min/kg] | Vd [7] [L/kg] | half-life [8] [h]
1 | O=C(O)c1ccccc1-c1ccc(CCc2ncc(Cc3ccc(F)cc3)[nH]2)cc1 | 5.80 | 84 | 7.30 | 104 | – | – | – | –
2 | CCCCc1cnc(C(C)Cc2ccc(-c3ccccc3C(=O)O)cc2)[nH]1 (stereo not drawn) | 5.56 | 79 | 6.74 | 110 | – | – | – | –
3 | COc1ccccc1Cc1cnc(CCc2ccc(-c3ccccc3C(=O)O)cc2)[nH]1 | 5.76 | 88 | 6.79 | 101 | – | – | – | –
4 | O=C(O)c1ccccc1-c1ccc(CCc2nc(-c3ccccc3)c[nH]2)cc1 | 5.31 | – | 6.06 | – | – | – | – | –
5 | O=C(O)c1ccccc1-c1ccc(CCc2ncc(-c3ccccc3)[nH]2)cc1 | – | 30 | – | 101 | – | – | – | –
6 | Cc1cccc(Cc2cnc(CCc3ccc(-c4ccccc4C(=O)O)cc3)[nH]2)c1 | 5.37 | 87 | 7.12 | 89 | – | – | – | –
7 | CCCCc1cnc(CCc2ccc(-c3ccccc3C(=O)O)cc2)[nH]1 | 5.57 | 78 | 7.03 | 116 | 16 | 1.3 | 0.1 | 1.56
8 | N#Cc1ccccc1Cc1cnc(CCc2ccc(-c3ccccc3C(=O)O)cc2)[nH]1 | 5.26 | 51 | 6.19 | 139 | – | – | – | –
9 | CCCCc1cnc(C(Cc2ccc(-c3ccccc3C(=O)O)cc2)C(C)C)[nH]1 (stereo not drawn) | 5.34 | 60 | 5.65 | 87 | – | – | – | –
10 | N#Cc1ccc(Cc2cnc(CCc3ccc(-c4ccccc4C(=O)O)cc3)[nH]2)cc1 | 5.23 | 25 | 6.14 | 85 | – | – | – | –
11 | CCCCc1cnc(C(CC)Cc2ccc(-c3ccccc3C(=O)O)cc2)[nH]1 (stereo not drawn) | 5.57 | 76 | 6.47 | 104 | – | – | – | –
12 | Cc1ccc(Cc2cnc(CCc3ccc(-c4ccccc4C(=O)O)cc3)[nH]2)cc1 | 5.57 | 88 | 6.79 | 120 | – | – | – | –
13 | O=C(O)c1ccccc1-c1ccc(CCc2ncc(CC3CC3)[nH]2)cc1 | 6.00 | 96 | 7.14 | 144 | – | – | – | –
14 | O=C(O)c1ccccc1-c1ccc(CCc2ncc(Cc3ccc(Cl)cc3)[nH]2)cc1 | 5.64 | 89 | 6.99 | 105 | – | – | – | –
15 | O=C(O)c1ccccc1-c1ccc(CCc2ncc(CCc3ccccc3)[nH]2)cc1 | 5.88 | 86 | 6.76 | 89 | – | – | – | –
16 | CCCCc1cnc(C(CCCC)Cc2ccc(-c3ccccc3C(=O)O)cc2)[nH]1 (stereo not drawn) | 5.58 | 66 | 6.28 | 96 | – | – | – | –
17 | N#Cc1cccc(Cc2cnc(CCc3ccc(-c4ccccc4C(=O)O)cc3)[nH]2)c1 | 6.09 | 95 | 7.70 | 102 | – | – | – | –
18 | CCCCc1cnc(/C=C/c2ccc(-c3ccccc3C(=O)O)cc2)[nH]1 | 5.36 | 8 | 5.00 | 39 | – | – | – | –
19 | COc1cccc(Cc2cnc(CCc3ccc(-c4ccccc4C(=O)O)cc3)[nH]2)c1 | 5.38 | 73 | 7.10 | 80 | – | – | – | –
20 | CCCCc1cnc(Cc2ccc(-c3ccccc3C(=O)O)cc2)[nH]1 | < 5.00 | 0 | < 5.00 | 0 | – | – | – | –
21 | O=C(O)c1ccccc1-c1ccc(CCc2ncc(Cc3cccc(Cl)c3)[nH]2)cc1 | 6.08 | 91 | 7.51 | 98 | – | – | – | –
22 | CC(C)(C)c1cnc(CCc2ccc(-c3ccccc3C(=O)O)cc2)[nH]1 | 5.36 | 45 | 5.56 | 108 | – | – | – | –
23 | CCCCc1cnc(CCCc2ccc(-c3ccccc3C(=O)O)cc2)[nH]1 | 5.25 | 54 | 6.42 | 101 | – | – | – | –
24 | CCCCc1cnc(C(CCC)Cc2ccc(-c3ccccc3C(=O)O)cc2)[nH]1 (stereo not drawn) | 5.93 | 96 | 6.78 | 102 | – | – | – | –
25 | COc1ccc(Cc2cnc(CCc3ccc(-c4ccccc4C(=O)O)cc3)[nH]2)cc1 | 5.27 | 44 | 6.29 | 88 | – | – | – | –

Now from value to molecule:

Row | pEC50 [1] | Activity [2] [%] | pEC50 [3] | Activity [4] [%] | bioavailability [5] [%] | clearance [6] [mL/min/kg] | Vd [7] [L/kg] | half-life [8] [h] | Structure (SMILES)
26 | 7.39 | 104 | 8.14 | 102 | – | – | – | – | O=C(O)c1ccccc1-c1ccc(CCc2ncc(CC3CCCCC3)[nH]2)cc1
27 | 7.60 | 101 | 8.02 | 94 | – | – | – | – | CCC(C)(C)Cc1c[nH]c(CCc2ccc(-c3ccccc3C(=O)O)cc2)n1
28 | 7.06 | 104 | 8.10 | 110 | – | – | – | – | O=C(O)c1ccccc1-c1ccc(CCc2ncc(Cc3cccc(F)c3F)[nH]2)cc1
29 | 7.06 | 106 | 8.24 | 102 | – | – | – | – | O=C(O)c1ccccc1-c1ccc(CCc2ncc(CC3CCCCCC3)[nH]2)cc1
30 | 6.90 | 93 | 8.03 | 106 | – | – | – | – | Cc1ccccc1Cc1cnc(CCc2ccc(-c3ccccc3C(=O)O)cc2)[nH]1
31 | 7.12 | 97 | 7.52 | 116 | – | – | – | – | CCC(C)(CC)Cc1cnc(CCc2ccc(-c3ccccc3C(=O)O)cc2)[nH]1
32 | 6.80 | 107 | 8.10 | 108 | – | – | – | – | O=C(O)c1ccccc1-c1ccc(CCc2ncc(Cc3cccc(F)c3)[nH]2)cc1
33 | 6.43 | 102 | 7.83 | 116 | – | – | – | – | O=C(O)c1ccccc1-c1ccc(CCc2ncc(C3CCCCC3)[nH]2)cc1
34 | 6.92 | 112 | 8.00 | 111 | – | – | – | – | CC(C)CCc1cnc(CCc2ccc(-c3ccccc3C(=O)O)cc2)[nH]1
35 | 7.41 | 102 | 8.21 | 99 | – | – | – | – | CC(C)(C)CCc1cnc(CCc2ccc(-c3ccccc3C(=O)O)cc2)[nH]1
36 | 6.69 | 109 | 7.96 | 111 | – | – | – | – | O=C(O)c1ccccc1-c1ccc(CCc2ncc(Cc3ccccc3)[nH]2)cc1
37 | 6.47 | 96 | 7.64 | 106 | – | – | – | – | O=C(O)c1ccccc1-c1ccc(CCc2ncc(CC3CCOCC3)[nH]2)cc1
38 | 6.53 | 100 | 7.66 | 109 | – | – | – | – | O=C(O)c1ccccc1-c1ccc(CCc2ncc(Cc3ccccc3Cl)[nH]2)cc1
39 | 6.23 | 105 | 8.15 | 99 | – | – | – | – | O=C(O)c1ccccc1-c1ccc(CCc2ncc(CC3CCC3)[nH]2)cc1
40 | 6.88 | 102 | 8.10 | 94 | – | – | – | – | O=C(O)c1ccccc1-c1ccc(CCc2ncc(CC3CCCC3)[nH]2)cc1
41 | 6.75 | 108 | 8.02 | 121 | – | – | – | – | O=C(O)c1ccccc1-c1ccc(CCc2ncc(Cc3ccccc3F)[nH]2)cc1
42 | 6.19 | 94 | 7.48 | 101 | – | – | – | – | O=C(O)c1ccccc1-c1ccc(CCc2ncc(CCC3CCCCC3)[nH]2)cc1
